From ChEMBL document CHEMBL1121369, “Antihypertensive (2-aminoethyl)thiourea derivatives. 1” (J Med Chem, 1980)
Where “and” joins values, the source holds several entries; their conditions need not be identical. Equal values may be shown once.

How the values were obtained:
Rattus norvegicus [1] = assay: Compound is measured for oral antihypertensive activity in groups of 6-12 conscious spontaneously hypertensive rats at 60 mg/kg; format: functional
In short: (§1)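 Male spontaneously hypertensive rats of Wistar–Okamoto origin (12–15 weeks old, bred in-house) were dosed orally, in groups of 6–12 and conscious. Each rat was warmed for 5–10 min at 37–38 °C, then restrained. Systolic pressure was read indirectly at the tail with an occluding cuff and a piezoelectric pulse transducer, before dosing and at 1, 3, 6 and 24 h after.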

Rattus norvegicus [2] = assay: Compound is measured for oral antihypertensive activity in groups of 6-12 conscious spontaneously hypertensive rats at 45 mg/kg; Range is 10-15%; format: functional; in short: as §1
Rattus norvegicus [3] = assay: Compound is measured for oral antihypertensive activity in groups of 6-12 conscious spontaneously hypertensive rats at 160 mg/kg; Range is 15-20%; format: functional; in short: as §1
Rattus norvegicus [4] = assay: Compound is measured for oral antihypertensive activity in groups of 6-12 conscious spontaneously hypertensive rats at 100 mg/kg; Range is 15-20%; format: functional; in short: as §1
Rattus norvegicus [5] = assay: Compound is measured for oral antihypertensive activity in groups of 6-12 conscious spontaneously hypertensive rats at 250 mg/kg; format: functional; in short: as §1
Rattus norvegicus [6] = assay: Compound is measured for oral antihypertensive activity in groups of 6-12 conscious spontaneously hypertensive rats at 200 mg/kg; Range is 15-20%; format: functional; in short: as §1
[7] = Therapeutic ratio is oral dose producing sedation/reduction in blood pressure; Range is 30-60; format: ADME, tissue-based
Rattus norvegicus [8] = assay: Compound is measured for oral antihypertensive activity in groups of 6-12 deoxy-corticosterone-sodium hypertensive (DOCA-Na) rats at 10 mg/kg (fall in systolic blood pressure 6-24 hr after dosing); format: functional, Artery
In short: (§2)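 DOCA-Na rats were given two weeks to become hypertensive (systolic above 200 mmHg) and were then dosed orally, in groups of 6–12 and unanesthetized. Rats were warmed for 5–10 min at 37–38 °C and restrained. Systolic tail pressure was read with a cuff and pneumatic pulse transducer, before dosing and at 1, 3, 6 and 24 h post-dose.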

Rattus norvegicus [9] = assay: Compound is measured for oral antihypertensive activity in groups of 6-12 deoxy-corticosterone-sodium hypertensive (DOCA-Na) rats at 0.5 mg/kg; format: functional; in short: as §2
Rattus norvegicus [10] = assay: Compound is measured for oral antihypertensive activity in groups of 6-12 conscious spontaneously hypertensive rats at 0.5 mg/kg; format: functional; in short: as §1
Canis familiaris [11] = assay: (§3) Oral dose required to cause 20% fall in blood pressure; format: functional, Canis lupus familiaris
Rattus norvegicus [12] = assay: as §3; format: functional
[13] = Therapeutic ratio is oral dose producing sedation/reduction in blood pressure; format: ADME, tissue-based
Rattus norvegicus [14] = assay: Oral dose required to cause 20% fall in sedation; Decrease spontaneous motor activity; format: functional
In short: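 Normotensive rats were dosed orally. Spontaneous motor activity was counted with an electronic motility meter over a 10-min period starting 1 h after dosing. The dose was estimated from dose–response curves, with 95% fiducial limits.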

Rattus norvegicus [15] = assay: Compound is measured for oral antihypertensive activity in groups of 6-12 deoxy-corticosterone-sodium hypertensive (DOCA-Na) rats at 1 mg/kg; Range is 15-20%; format: functional; in short: as §2
Rattus norvegicus [16] = assay: Compound is measured for oral antihypertensive activity in groups of 6-12 conscious spontaneously hypertensive rats at 1 mg/kg; Range is 15-20%; format: functional; in short: as §1
Monkey = assay: (§4) Oral dose required to cause 20% fall in sedation; Increase in foot shock rate; format: functional
In short: (§5)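 Male Charles River C-D rats and squirrel monkeys were trained to press a lever at a stable rate to postpone a 5-s foot shock, given every 20 s on failure. Drugs were given orally, with control sessions before, between and after test sessions. Avoidance-rate decrease and the increase in shocks/hour were recorded. Significance threshold: a 12% decrease or 4 extra shocks/hour (p ≤ 0.05).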

Rattus norvegicus [17] = assay: as §4; format: functional; in short: as §5
Canis familiaris [18] = assay: Oral dose required to cause 20% fall in sedation; Range is 30-60; format: functional, Canis lupus familiaris
Rattus norvegicus [19] = assay: Compound is measured for oral antihypertensive activity in groups of 6-12 conscious spontaneously hypertensive rats at 10 mg/kg (fall in systolic blood pressure 6-24 hr after dosing); format: functional, Artery; in short: as §1
Rattus norvegicus [20] = assay: Compound is measured for oral antihypertensive activity in groups of 6-12 conscious spontaneously hypertensive rats at 10 mg/kg; format: functional; in short: as §1
Rattus norvegicus [21] = assay: Compound is measured for oral antihypertensive activity in groups of 6-12 deoxy-corticosterone-sodium hypertensive (DOCA-Na) rats at 10 mg/kg; format: functional; in short: as §2
Rattus norvegicus [22] = assay: Compound is measured for oral antihypertensive activity in groups of 6-12 conscious spontaneously hypertensive rats at 100 mg/kg; format: functional; in short: as §1
Rattus norvegicus [23] = assay: Compound is measured for oral antihypertensive activity in groups of 6-12 conscious spontaneously hypertensive rats at 250 mg/kg; Range is 10-15%; format: functional; in short: as §1
Rattus norvegicus [24] = assay: Compound is measured for oral antihypertensive activity in groups of 6-12 deoxy-corticosterone-sodium hypertensive (DOCA-Na) rats at 10 mg/kg; Range is 10-15%; format: functional; in short: as §2
Rattus norvegicus [25] = assay: Compound is measured for oral antihypertensive activity in groups of 6-12 deoxy-corticosterone-sodium hypertensive (DOCA-Na) rats at 10 mg/kg(fall in systolic blood pressure 6-24 hr after dosing); format: functional, Artery; in short: as §2
Rattus norvegicus [26] = assay: Compound is measured for oral antihypertensive activity in groups of 6-12 conscious spontaneously hypertensive rats at 10 mg/kg(fall in systolic blood pressure 6-24 hr after dosing); format: functional, Artery; in short: as §1
Rattus norvegicus [27] = assay: Compound is measured for oral antihypertensive activity in groups of 6-12 conscious spontaneously hypertensive rats at 10 mg/kg; Range is 15-20%; format: functional; in short: as §1
Rattus norvegicus [28] = assay: Compound is measured for oral antihypertensive activity in groups of 6-12 conscious spontaneously hypertensive rats at 75 mg/kg; format: functional; in short: as §1
Rattus norvegicus [29] = assay: Compound is measured for oral antihypertensive activity in groups of 6-12 deoxy-corticosterone-sodium hypertensive (DOCA-Na) rats at 10 mg/kg; Range is 15-20%; format: functional; in short: as §2
Rattus norvegicus [30] = assay: Compound is measured for oral antihypertensive activity in groups of 6-12 conscious spontaneously hypertensive rats at 175 mg/kg; format: functional; in short: as §1
Rattus norvegicus [31] = assay: Compound is measured for oral antihypertensive activity in groups of 6-12 conscious spontaneously hypertensive rats at 50 mg/kg(fall in systolic blood pressure 6-24 hr after dosing); format: functional, Artery; in short: as §1
in vivo = details: blood, po
Rattus norvegicus [32] = assay: Compound is measured for oral antihypertensive activity in groups of 6-12 deoxy-corticosterone-sodium hypertensive (DOCA-Na) rats at 60 mg/kg(fall in systolic blood pressure 6-24 h after dosing); format: functional, Artery; in short: as §2
Rattus norvegicus [33] = assay: Compound is measured for oral antihypertensive activity in groups of 6-12 conscious spontaneously hypertensive rats at 85 mg/kg; format: functional; in short: as §1
Rattus norvegicus [34] = assay: Compound is measured for oral antihypertensive activity in groups of 6-12 conscious spontaneously hypertensive rats at 1 mg/kg (fall in systolic blood pressure 6-24 hr after dosing); format: functional, Artery; in short: as §1
Rattus norvegicus [35] = assay: Compound is measured for oral antihypertensive activity in groups of 6-12 deoxy-corticosterone-sodium hypertensive (DOCA-Na) rats at 5 mg/kg; Range is 10-15%; format: functional; in short: as §2
Rattus norvegicus [36] = assay: Compound is measured for oral antihypertensive activity in groups of 6-12 deoxy-corticosterone-sodium hypertensive (DOCA-Na) rats at 1 mg/kg; format: functional; in short: as §2
Rattus norvegicus [37] = assay: Compound is measured for oral antihypertensive activity in groups of 6-12 conscious spontaneously hypertensive rats at 30 mg/kg; format: functional; in short: as §1

Work on `CN1CCN(/C(S)=N/c2c(Cl)cccc2Cl)CC1.Cl` yielded an Effect (Rattus norvegicus [1]) of under 10%.

In the case of `CCN(CC)CC/N=C(\S)Nc1c(Cl)cccc1Cl.Cl`, the Effect (Rattus norvegicus [2]) is reported as 10%.

Compound `CN1CCN(CC/N=C(\S)Nc2c(Cl)cccc2Cl)CC1.Cl.Cl` has an Effect (Rattus norvegicus [3]) of 15%.

With `NS(=O)(=O)CC/N=C(\S)Nc1c(Cl)cccc1Cl` the Effect (Rattus norvegicus [4]) was 15%.

For `N/N=C(\S)Nc1c(Cl)cccc1Cl`, the Effect (Rattus norvegicus [5]) was under 10%.

Compound `NCCC/N=C(\S)Nc1c(Cl)cccc1Cl` has an Effect (Rattus norvegicus [6]) of 15%.

With `NCC/N=C(\S)Nc1c(Cl)cccc1Cl.O=C(O)/C=C\C(=O)O` the selectivity ratio [7] was 30, the Effect (Rattus norvegicus [8]) was over 20% and the Effect (Rattus norvegicus [9]) was under 10%. It also gave an Effect (Rattus norvegicus [10]) of under 10%, a Dose (Canis familiaris [11]) of 1 mg/kg and a Dose (Rattus norvegicus [12]) of 2.4 mg/kg. The Ratio [13] was 0.28 and 0.71, the Dose (Rattus norvegicus [14]) was 0.69 mg/kg and the Effect (Rattus norvegicus [15]) was 15%. The Effect (Rattus norvegicus [16]) was 15%, the Dose (Monkey) was over 64 mg/kg and the Dose (Rattus norvegicus [17]) was 1.7 mg/kg. The Dose (Canis familiaris [18]) was 30 mg/kg and the Effect (Rattus norvegicus [19]) was over 20%.

Compound `CCO.NCC/N=C(\S)Nc1c(F)cccc1F.O=C(O)CCC(=O)O` has an Effect (Rattus norvegicus [20]) of under 10% and an Effect (Rattus norvegicus [21]) of under 10%.

In the case of `Cc1ccc(/N=C(\S)NCCN)c(Cl)c1.O=C(O)/C=C\C(=O)O`, the Effect (Rattus norvegicus [22]) is reported as under 10%.

Work on `NCC/N=C(\S)Nc1c(Cl)cc(Cl)cc1Cl.O=C(O)/C=C\C(=O)O` yielded an Effect (Rattus norvegicus [20]) of under 10% and an Effect (Rattus norvegicus [4]) of 15%.

For `NCC/N=C(\N)Nc1c(Cl)cccc1Cl`, the Effect (Rattus norvegicus [23]) was 10% and the Effect (Rattus norvegicus [24]) was 10%.

`NCC/N=C(\S)Nc1c(Br)cccc1Br` showed an Effect (Rattus norvegicus [16]) of 15%, an Effect (Rattus norvegicus [25]) of over 20% and an Effect (Rattus norvegicus [26]) of over 20%.

In the case of `Cc1cccc(C)c1/N=C(\S)NCCN.O=C(O)CCC(=O)O`, the Effect (Rattus norvegicus [27]) is reported as 15% and the Effect (Rattus norvegicus [25]) is reported as over 20%.

Compound `CCOC(=O)CC/N=C(\S)Nc1c(Cl)cccc1Cl` has an Effect (Rattus norvegicus [22]) of under 10%.

Compound `N#CCCNC(=S)Nc1c(Cl)cccc1Cl` has an Effect (Rattus norvegicus [28]) of under 10%.

In the case of `CC(=O)NCC/N=C(\N)Nc1c(Cl)cccc1Cl`, the Effect (Rattus norvegicus [5]) is reported as under 10% and the Effect (Rattus norvegicus [21]) is reported as under 10%.

With `CS/C(=N\CCN)Nc1c(Cl)cccc1Cl` the Effect (Rattus norvegicus [27]) was 15% and the Effect (Rattus norvegicus [29]) was 15%.

With `OCC/N=C(\S)Nc1c(Cl)cccc1Cl` the Effect (Rattus norvegicus [30]) was under 10%.

Compound `CNCC/N=C(\S)Nc1c(Cl)cccc1Cl.O=C(O)/C=C\C(=O)O` has an Effect (Rattus norvegicus [22]) of under 10%.

Work on `NCCNC(=O)Nc1c(Cl)cccc1Cl` yielded an Effect (Rattus norvegicus [5]) of under 10% and an Effect (Rattus norvegicus [21]) of under 10%.

Compound `NCC/N=C(\S)Nc1c(Cl)cc([N+](=O)[O-])cc1Cl.O=C(O)/C=C\C(=O)O` has an Effect (Rattus norvegicus [20]) of under 10% and an Effect (Rattus norvegicus [31]) of over 20%.

With `COc1cccc(OC)c1/N=C(\S)NCCN.O=C(O)/C=C\C(=O)O` the Effect (Rattus norvegicus [22]) was under 10%.

Work on `Clc1cccc(Cl)c1NC1=NCCN1` [CLONIDINE] yielded an Effect (Rattus norvegicus [9]) of over 20%, an Effect (Rattus norvegicus [10]) of over 20% and a Dose (Canis familiaris [11]) of 0.3 mg/kg. For the same compound, the Dose (Rattus norvegicus [12]) was 0.06 mg/kg, the Ratio [13] was 3 and the selectivity ratio [13] was 1.83. It also gave a selectivity ratio (in vivo) of 0.8 and a Dose (Monkey) of 0.7 mg/kg.

With `Cl.NCC/N=C(\S)Nc1ccccc1` the Effect (Rattus norvegicus [20]) was under 10%.

Work on `NC(=O)CC/N=C(\S)Nc1c(Cl)cccc1Cl` yielded an Effect (Rattus norvegicus [22]) of under 10%.

Work on `Cc1ccc(/N=C(\S)NCCN)c(C)c1.O=C(O)/C=C\C(=O)O` yielded an Effect (Rattus norvegicus [22]) of under 10%.

`N/C(S)=N/c1c(Cl)cccc1Cl` showed an Effect (Rattus norvegicus [1]) of under 10% and an Effect (Rattus norvegicus [32]) of under 10%.

`Cl.N=C(N)CC/N=C(\S)Nc1c(Cl)cccc1Cl` showed an Effect (Rattus norvegicus [22]) of under 10%.

Compound `CNCCN(C)/C(S)=N/c1c(Cl)cccc1Cl.O=C(O)/C=C\C(=O)O` has an Effect (Rattus norvegicus [33]) of under 10%.

Compound `NCC/N=C(\S)Nc1cccc(Cl)c1Cl.O=C(O)/C=C\C(=O)O` has an Effect (Rattus norvegicus [34]) of over 20%, an Effect (Rattus norvegicus [35]) of 10% and an Effect (Rattus norvegicus [10]) of under 10%. It also gave an Effect (Rattus norvegicus [36]) of under 10%, an Effect (Rattus norvegicus [25]) of over 20% and an Effect (Rattus norvegicus [26]) of over 20%.

In the case of `Cl.S=C(NCCN1CCCCC1)Nc1c(Cl)cccc1Cl`, the Effect (Rattus norvegicus [37]) is reported as under 10%.

`O=C(O)CC/N=C(\S)Nc1c(Cl)cccc1Cl` showed an Effect (Rattus norvegicus [22]) of under 10%.
